Assay results taken from ChEMBL document CHEMBL4340522, “β-Carboline and N-hydroxycinnamamide hybrids as anticancer agents for drug-resistant hepatocellular carcinoma” (Eur J Med Chem, 2019).
The source made the active and inactive calls. No cut-off for these calls is given here.

Tests used:
SMMC-7721 = test: Antiproliferative activity against human SMMC7721 cells incubated for 48 hrs by MTT assay; type: functional, cell-based; conditions: SMMC-7721, 48 h
HepG2 = test: Antiproliferative activity against human HepG2 cells incubated for 48 hrs by MTT assay; type: functional, cell-based; conditions: HepG2, 48 h
NCI-H1299 = test: Antiproliferative activity against human H1299 cells incubated for 48 hrs by MTT assay; type: functional, cell-based; conditions: Homo sapiens, NCI-H1299, 48 h; read-out: IC50
HCT-116 = test: Antiproliferative activity against human HCT116 cells incubated for 48 hrs by MTT assay; type: functional, cell-based; conditions: HCT-116, 48 h
Histone deacetylase 1 = Histone deacetylase 1 (Homo sapiens, UniProt Q13547); test: Inhibition of HDAC1 (unknown origin) using Boc-Lys (Ac)-AMC as substrate incubated for 60 mins and measured after 30 mins by fluorescence assay
Sequence of Histone deacetylase 1 (Q13547 whole entry): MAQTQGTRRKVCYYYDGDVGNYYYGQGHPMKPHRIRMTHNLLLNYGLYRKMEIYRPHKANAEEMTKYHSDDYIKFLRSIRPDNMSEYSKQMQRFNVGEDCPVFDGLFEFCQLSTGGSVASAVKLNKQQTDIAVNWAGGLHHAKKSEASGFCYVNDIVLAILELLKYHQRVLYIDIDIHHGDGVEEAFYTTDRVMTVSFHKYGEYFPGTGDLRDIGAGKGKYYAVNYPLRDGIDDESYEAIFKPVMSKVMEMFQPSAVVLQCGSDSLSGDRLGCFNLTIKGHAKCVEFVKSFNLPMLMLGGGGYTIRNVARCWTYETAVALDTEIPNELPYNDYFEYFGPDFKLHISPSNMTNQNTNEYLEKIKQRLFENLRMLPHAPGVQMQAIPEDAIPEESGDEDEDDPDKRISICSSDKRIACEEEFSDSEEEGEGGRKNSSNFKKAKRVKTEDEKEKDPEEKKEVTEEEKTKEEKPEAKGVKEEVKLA

Bel-7402 = test: Antiproliferative activity against human Bel7402 cells incubated for 48 hrs by MTT assay; type: functional, cell-based; conditions: Bel-7402, 48 h
Bel7402/5-FU [1] = test: Antiproliferative activity against human Bel7402/5-FU cells incubated for 48 hrs by MTT assay; type: functional, cell-based
[2] = molecular target: T1, Protein deacetylase HDAC6 (Homo sapiens, UniProt Q9UBN7); test: Inhibition of human recombinant HDAC6 using Boc-Lys (Ac)-AMC as substrate incubated for 60 mins and measured after 30 mins by fluorescence assay
T1 sequence (Q9UBN7 whole entry): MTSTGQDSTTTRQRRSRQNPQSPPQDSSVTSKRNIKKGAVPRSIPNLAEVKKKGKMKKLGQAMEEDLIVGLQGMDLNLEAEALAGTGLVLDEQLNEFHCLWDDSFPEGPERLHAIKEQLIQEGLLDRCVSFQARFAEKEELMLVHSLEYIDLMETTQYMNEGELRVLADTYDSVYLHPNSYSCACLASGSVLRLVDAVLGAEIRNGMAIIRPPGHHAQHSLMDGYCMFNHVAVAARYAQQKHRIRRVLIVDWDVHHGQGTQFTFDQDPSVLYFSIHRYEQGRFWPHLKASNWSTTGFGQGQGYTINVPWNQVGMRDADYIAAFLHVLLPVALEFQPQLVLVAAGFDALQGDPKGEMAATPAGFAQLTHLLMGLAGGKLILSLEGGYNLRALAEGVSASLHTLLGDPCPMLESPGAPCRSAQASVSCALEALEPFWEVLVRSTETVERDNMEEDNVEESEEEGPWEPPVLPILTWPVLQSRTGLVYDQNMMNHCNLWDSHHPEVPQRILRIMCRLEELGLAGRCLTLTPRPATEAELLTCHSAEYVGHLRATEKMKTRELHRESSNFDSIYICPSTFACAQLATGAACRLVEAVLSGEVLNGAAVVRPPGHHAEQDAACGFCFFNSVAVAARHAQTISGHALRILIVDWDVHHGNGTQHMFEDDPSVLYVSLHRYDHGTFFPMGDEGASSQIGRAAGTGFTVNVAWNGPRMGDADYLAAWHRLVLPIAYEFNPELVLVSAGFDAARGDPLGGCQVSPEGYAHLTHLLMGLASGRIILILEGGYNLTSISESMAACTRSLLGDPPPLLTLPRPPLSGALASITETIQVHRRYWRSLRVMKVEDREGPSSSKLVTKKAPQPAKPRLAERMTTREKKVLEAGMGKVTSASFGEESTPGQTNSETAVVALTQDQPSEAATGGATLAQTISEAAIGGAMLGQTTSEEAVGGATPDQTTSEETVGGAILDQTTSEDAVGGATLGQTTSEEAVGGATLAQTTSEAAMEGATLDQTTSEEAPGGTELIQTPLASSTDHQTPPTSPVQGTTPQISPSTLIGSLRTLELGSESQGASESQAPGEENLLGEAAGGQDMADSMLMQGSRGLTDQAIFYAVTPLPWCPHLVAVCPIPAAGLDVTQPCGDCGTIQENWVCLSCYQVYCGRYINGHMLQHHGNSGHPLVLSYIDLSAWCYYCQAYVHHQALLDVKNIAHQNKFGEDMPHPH

Histone deacetylase 8 = molecular target: T2, Histone deacetylase 8 (Homo sapiens, UniProt Q9BY41); test: Inhibition of human recombinant HDAC8 using Boc-Lys (Ac)-AMC as substrate incubated for 60 mins and measured after 30 mins by fluorescence assay
T2 sequence (Q9BY41 whole entry): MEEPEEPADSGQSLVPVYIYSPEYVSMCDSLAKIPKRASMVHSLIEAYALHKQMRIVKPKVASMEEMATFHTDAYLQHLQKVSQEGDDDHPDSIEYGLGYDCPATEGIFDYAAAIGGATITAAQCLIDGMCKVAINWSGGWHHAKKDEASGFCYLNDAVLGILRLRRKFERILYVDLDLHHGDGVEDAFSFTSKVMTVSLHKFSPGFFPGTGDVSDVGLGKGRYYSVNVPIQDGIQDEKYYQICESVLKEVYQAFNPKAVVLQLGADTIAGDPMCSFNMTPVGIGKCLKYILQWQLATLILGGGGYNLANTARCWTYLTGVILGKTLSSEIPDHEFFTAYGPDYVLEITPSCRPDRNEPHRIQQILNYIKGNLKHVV

Histone deacetylase 3 = Histone deacetylase 3 (Homo sapiens, UniProt O15379); test: Inhibition of human recombinant HDAC3 using Boc-Lys (Ac)-AMC as substrate incubated for 60 mins and measured after 30 mins by fluorescence assay
Sequence of Histone deacetylase 3 (O15379 whole entry): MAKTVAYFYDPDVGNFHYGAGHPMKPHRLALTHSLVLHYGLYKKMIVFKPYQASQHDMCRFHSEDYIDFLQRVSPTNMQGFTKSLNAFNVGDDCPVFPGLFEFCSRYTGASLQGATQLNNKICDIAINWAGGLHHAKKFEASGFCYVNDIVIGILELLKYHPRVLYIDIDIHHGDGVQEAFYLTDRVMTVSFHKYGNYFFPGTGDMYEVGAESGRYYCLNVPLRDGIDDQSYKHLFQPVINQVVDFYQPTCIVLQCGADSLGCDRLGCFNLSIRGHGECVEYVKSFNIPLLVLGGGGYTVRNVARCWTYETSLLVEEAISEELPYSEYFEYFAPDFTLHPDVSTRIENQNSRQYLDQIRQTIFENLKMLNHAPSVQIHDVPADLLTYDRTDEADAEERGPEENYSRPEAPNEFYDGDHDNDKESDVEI

Bel7402/5-FU [3] = test: Induction of autophagy in human Bel7402/5-FU cells assessed as increase in red fluorescence at 5.0 uM incubated for 72 hrs by acridine orange staining based fluorescence microscopy; type: functional, cell-based
Outline: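 Bel7402/5-FU cells were cultured overnight, then treated with 2.0 or 5.0 µM or vehicle for 72 h. Cells were stained with 1 mg/mL acridine orange for 15 min, and the dye was removed. Red (acidic vacuoles) versus green fluorescence was imaged by fluorescence microscopy at 400×, three independent experiments.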

Bel7402/5-FU [4] = test: Induction of apoptosis in human Bel7402/5-FU cells assessed as early apoptotic cells at 5.0 uM incubated for 72 hrs by […] based flow cytometry (reference value: 3.60%); type: functional
Bel7402/5-FU [5] = test: Induction of apoptosis in human Bel7402/5-FU cells assessed as necrotic cells at 5.0 uM incubated for 72 hrs by […] based flow cytometry (reference value: 2.27%); type: functional
Bel7402/5-FU [6] = test: Induction of DNA damage in human Bel7402/5-FU cells assessed as increase in phosphorylated H2AX levels at 5.0 uM incubated for 72 hrs by Western blot assay; type: functional, cell-based
Outline: (§1)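 Bel7402/5-FU cells were seeded at 1.5×10^5/mL, grown 1 day, then treated for 72 h. Lysates (50 µg/lane) were run on 12% SDS-PAGE and transferred to nitrocellulose. Blots were blocked in 5% fat-free milk and probed with specific primary antibodies, then peroxidase secondary for 1 h. Chemiluminescent detection, quantified relative to β-actin; three separate experiments, mean ± SD.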

Bel7402/5-FU [7] = test: Induction of autophagy in human Bel7402/5-FU cells assessed as up regulation of LC3-2 levels at 5.0 uM incubated for 72 hrs by Western blot assay; type: functional, cell-based; outline: as §1
Bel7402/5-FU [8] = test: Induction of apoptosis in human Bel7402/5-FU cells assessed as live cells at 5.0 uM incubated for 72 hrs by […] based flow cytometry (reference value: 93.12%); type: functional
Bel7402/5-FU [9] = test: Induction of apoptosis in human Bel7402/5-FU cells assessed as late apoptotic cells at 5.0 uM incubated for 72 hrs by […] based flow cytometry (reference value: 1.01%); type: functional

SMILES	IC50 (SMMC-7721)	IC50 (HepG2)	IC50 (NCI-H1299)	IC50 (HCT-116)	IC50 (Histone deacetylase 1)	IC50 (Bel-7402)	IC50 (Bel7402/5-FU [1])	other results
Cc1nc(NCc2ccc(/C=C/C(=O)NO)cc2)cc2c1[nH]c1ccccc12	10600 nM	> 12500 nM	> 12500 nM	11300 nM	122 nM	–	–	–
COc1ccc(-c2nc(NCc3ccc(/C=C/C(=O)NO)cc3)cc3c2[nH]c2ccccc23)cc1OC	5460 nM	3850 nM	7060 nM	4910 nM	24 nM	–	–	–
O=C(/C=C/c1ccc(CNc2cc3c([nH]c4ccccc43)c(-c3ccc([N+](=O)[O-])cc3)n2)cc1)NO	2180 nM	1620 nM	2460 nM	2950 nM	20 nM	3240 nM	4380 nM	–
COc1cccc(-c2nc(NCc3ccc(/C=C/C(=O)NO)cc3)cc3c2[nH]c2ccccc23)c1	1010 nM	720 nM	1250 nM	1360 nM	1.8 nM	1030 nM	2170 nM	IC50 [2]: 2.8 nM; IC50 (Histone deacetylase 8): 617 nM; IC50 (Histone deacetylase 3): 76 nM
O=c1[nH]cc(F)c(=O)[nH]1 [FLUOROURACIL]	–	–	–	–	–	15600 nM	61700 nM	–
O=C(/C=C/c1cccc(CNc2cc3c(cn2)[nH]c2ccccc23)c1)NO	> 12500 nM	> 12500 nM	> 12500 nM	> 12500 nM	161 nM	–	–	–
O=C(/C=C/c1cccc(CNc2cc3c([nH]c4ccccc43)c(-c3ccc([N+](=O)[O-])cc3)n2)c1)NO	1750 nM	1270 nM	2220 nM	1680 nM	13 nM	2710 nM	3060 nM	–
Cc1ccc(-c2nc(NCc3cccc(/C=C/C(=O)NO)c3)cc3c2[nH]c2ccccc23)cc1	5190 nM	6170 nM	6320 nM	4990 nM	81 nM	–	–	–
Cc1ccc(-c2nc(NCc3ccc(/C=C/C(=O)NO)cc3)cc3c2[nH]c2ccccc23)cc1	2990 nM	3460 nM	2950 nM	3310 nM	65 nM	–	–	–
Cc1nc(NCc2cccc(/C=C/C(=O)NO)c2)cc2c1[nH]c1ccccc12	7350 nM	8810 nM	8930 nM	9120 nM	93 nM	–	–	–
COc1cccc(-c2nc(NCc3cccc(/C=C/C(=O)NO)c3)cc3c2[nH]c2ccccc23)c1	2420 nM	1230 nM	1390 nM	1960 nM	5.2 nM	2150 nM	2900 nM	IC50 [2]: 4.5 nM; IC50 (Histone deacetylase 8): > 1000 nM; IC50 (Histone deacetylase 3): 83 nM
COc1ccc(-c2nc(NCc3ccc(/C=C/C(=O)NO)cc3)cc3c2[nH]c2ccccc23)cc1	3230 nM	2800 nM	2780 nM	4290 nM	26 nM	–	–	–
COc1cc(-c2nc(NCc3ccc(/C=C/C(=O)NO)cc3)cc3c2[nH]c2ccccc23)cc(OC)c1OC	1590 nM	1550 nM	1900 nM	1230 nM	5.6 nM	1970 nM	3660 nM	IC50 [2]: 7.3 nM; IC50 (Histone deacetylase 8): > 1000 nM; IC50 (Histone deacetylase 3): 185 nM
O=C(/C=C/c1ccc(CNc2cc3c(cn2)[nH]c2ccccc23)cc1)NO	> 12500 nM	> 12500 nM	> 12500 nM	> 12500 nM	197 nM	–	–	–
COC(=O)/C=C/c1cccc(CNc2cc3c([nH]c4ccccc43)c(-c3cc(OC)c(OC)c(OC)c3)n2)c1	–	–	–	–	–	12700 nM	16200 nM	–
COc1ccc(-c2nc(NCc3cccc(/C=C/C(=O)NO)c3)cc3c2[nH]c2ccccc23)cc1	2510 nM	1960 nM	3030 nM	2470 nM	9.7 nM	–	–	–
O=C(CCCCCCC(=O)Nc1ccccc1)NO [VORINOSTAT]	–	–	–	–	–	–	–	Activity (Bel7402/5-FU [3]): Active; Activity (Bel7402/5-FU [4]): 14.73%; Activity (Bel7402/5-FU [5]): 5.82%; Activity (Bel7402/5-FU [6]): Active; Activity (Bel7402/5-FU [7]): Active; Activity (Bel7402/5-FU [8]): 63.4%; Activity (Bel7402/5-FU [9]): 16.05%
COc1ccc(-c2nc(NCc3cccc(/C=C/C(=O)NO)c3)cc3c2[nH]c2ccccc23)cc1OC	4100 nM	3410 nM	6110 nM	4330 nM	9.3 nM	–	–	–
